Experimental data published in ChEMBL document CHEMBL1125458, “3-O-alkylascorbic acids as free radical quenchers. 3. Protective effect on coronary occlusion-reperfusion induced arrhythmias in anesthetized rats” (1992).

Assays:
Rattus norvegicus [1] = assay: Change in heart rate was measured at mg/kg dose(iv) in anesthetized rats; type: functional
Procedure, shortened: (§1)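 Anesthetized male Wistar rats (pentobarbital 60 mg/kg ip); compound in saline/1% olive oil/1% Tween 80 given by femoral vein. Lead II ECG recorded and heart rate read by beat-to-beat tachograph for 10 min after dosing; change in beats/min, mean ± SE, n = 3–4.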

Rattus norvegicus [2] = assay: Effect (10 mg/kg, po) on coronary reperfusion-induced arrhythmias was assessed in anesthetized rats.(Intervals of ventricular tachycardia (VT)+ventricular fibrillation (VF) within 600 s.; type: functional, Cardiac ventricle
Procedure, shortened: (§2)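 Male Wistar rats (350–450 g) dosed orally 1 h before occlusion, then anesthetized with pentobarbital (60 mg/kg ip) and ventilated. LAD ligated 5 min, reperfused 10 min; VT plus VF durations summed within 600 s. Mean ± SE, n = 5–10; line 2 value is the minimum effective dose.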

Cavia porcellus [3] = organism: Cavia porcellus; assay: Inhibitory activity on atrial rate in isolated Guinea pig right atrea at 0.01 mg/mL concentration; type: functional, Cardiac atrium
Procedure, shortened: (§3)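 Right atria from male Hartley guinea pigs (450–550 g), loaded at 0.5 g, in Tyrode's solution at 37 °C gassed with 95% O2/5% CO2. Equilibrated at least 30 min until rate stable within 5 beats/min; spontaneous rate and contractile force recorded on polygraph after compound addition.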

Rattus norvegicus [4] = assay: Antiarrhythmic activity against anesthetized rats after intravenous administration; type: functional, Heart
Rattus norvegicus [5] = assay: Change in arterial blood pressure was measured at 0.3 mg/kg dose(iv) in anesthetized rats; type: functional, Artery
Procedure, shortened: (§4)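 Male Wistar rats, pentobarbital 60 mg/kg ip, supine. Compound suspended in saline with 1% olive oil and 1% Tween 80, injected via femoral vein. Femoral arterial pressure monitored 10 min after injection; change in mmHg, mean ± SE, n = 3–4.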

Cavia porcellus [6] = organism: Cavia porcellus; assay: Inhibitory activity on atrial contractility in isolated Guinea pig right atrea at 0.03 mg/mL concentration; type: functional, Cardiac atrium; procedure, shortened: as §3
Cavia porcellus [7] = organism: Cavia porcellus; assay: Inhibitory activity on atrial rate in isolated Guinea pig right atrea at 0.003 mg/mL concentration; type: functional, Cardiac atrium; procedure, shortened: as §3
Cavia porcellus [8] = organism: Cavia porcellus; assay: Inhibitory activity on atrial contractility in isolated Guinea pig right atrea at 0.01 mg/mL concentration; type: functional, Cardiac atrium; procedure, shortened: as §3
Rattus norvegicus [9] = assay: inhibitory activity was tested against anesthetized rats at 10 mg/kg; type: functional
Cavia porcellus [10] = organism: Cavia porcellus; assay: Inhibitory activity on atrial contractility in isolated Guinea pig right atrea at 0.003 mg/mL concentration; type: functional, Cardiac atrium; procedure, shortened: as §3
Cavia porcellus [11] = organism: Cavia porcellus; assay: Inhibitory activity on atrial rate in isolated Guinea pig right atrea at 0.03 mg/mL concentration; type: functional, Cardiac atrium; procedure, shortened: as §3
Rattus norvegicus [12] = organism: Rattus norvegicus; assay: Inhibition of lipid peroxidation in rat liver microsomes.; type: functional; parameters: concentration or dose not given beside the values; details: dose or concentration not given here
Procedure, shortened: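 Wistar rat liver microsomes (2.0 mg protein) in 83.5 mM KCl, 37.2 mM Tris-HCl pH 7.4 with 1 mM ADP, 10 µM FeCl3, 0.02 mM NADPH; compound added in DMF, tested at 10^-5 M. 37 °C, 20 min. Malondialdehyde measured by thiobarbituric acid method, A532; % inhibition, mean ± SD, n = 3–6.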

Rattus norvegicus [13] = assay: Antiarrhythmic activity against anesthetized rats after peroral administration; type: functional, Heart; procedure, shortened: as §2
Rattus norvegicus [14] = assay: Effect (0.3 mg/kg, iv) on coronary reperfusion-induced arrhythmias was assessed in anesthetized rats.(Intervals of ventricular tachycardia (VT)+ventricular fibrillation (VF) within 600 s.; type: functional, Cardiac ventricle
Rattus norvegicus [15] = assay: Effect (10 mg/kg, iv) on coronary reperfusion-induced arrhythmias was assessed in anesthetized rats.(Intervals of ventricular tachycardia (VT)+ventricular fibrillation (VF) within 600 s.; type: functional, Cardiac ventricle
Cavia porcellus [16] = organism: Cavia porcellus; assay: Inhibitory activity on atrial contractility in isolated Guinea pig right atrea at 0.3 mg/mL concentration; type: functional, Cardiac atrium; procedure, shortened: as §3
Cavia porcellus [17] = organism: Cavia porcellus; assay: Inhibitory activity on atrial contractility in isolated Guinea pig right atrea at 0.1 mg/mL concentration p<0.05; type: functional, Cardiac atrium; procedure, shortened: as §3
Cavia porcellus [18] = organism: Cavia porcellus; assay: Inhibitory activity on atrial rate in isolated Guinea pig right atrea at 0.3 mg/mL concentration; type: functional, Cardiac atrium; procedure, shortened: as §3
Cavia porcellus [19] = organism: Cavia porcellus; assay: Inhibitory activity on atrial rate in isolated Guinea pig right atrea at 0.1 mg/mL concentration; type: functional, Cardiac atrium; procedure, shortened: as §3
Cavia porcellus [20] = organism: Cavia porcellus; assay: Inhibitory activity on atrial contractility in isolated Guinea pig right atrea at 0.03 mg/mL concentration p<0.05; type: functional, Cardiac atrium; procedure, shortened: as §3
Rattus norvegicus [21] = assay: Change in heart rate was measured at 0.3 mg/kg dose(iv) in anesthetized rats; type: functional; procedure, shortened: as §1
Rattus norvegicus [22] = assay: Effect (0.1 mg/kg, iv) on coronary reperfusion-induced arrhythmias was assessed in anesthetized rats.(Intervals of ventricular tachycardia (VT)+ventricular fibrillation (VF) within 600 s; type: functional, Cardiac ventricle
Rattus norvegicus [23] = assay: Change in arterial blood pressure was measured at 0.1 mg/kg dose(iv) in anesthetized rats; type: functional, Artery; procedure, shortened: as §4
Rattus norvegicus [24] = assay: Effect (100 mg/kg, po) on coronary reperfusion-induced arrhythmias was assessed in anesthetized rats.(Intervals of ventricular tachycardia (VT)+ventricular fibrillation (VF) within 600 s; type: functional, Cardiac ventricle; procedure, shortened: as §2
Cavia porcellus [25] = organism: Cavia porcellus; assay: Inhibitory activity on atrial contractility in isolated Guinea pig right atrea at 0.1 mg/mL concentration; type: functional, Cardiac atrium; procedure, shortened: as §3
Rattus norvegicus [26] = assay: inhibitory activity was tested against anesthetized rats at 100 mg/kg; type: functional
Rattus norvegicus [27] = assay: Change in heart rate was measured at 0.1 mg/kg dose(iv) in anesthetized rats; type: functional; procedure, shortened: as §1
Rattus norvegicus [28] = organism: Rattus norvegicus; assay: Minimum effective dose of the compound; type: functional; details: read-out: MED
Rattus norvegicus [29] = organism: Rattus norvegicus; assay: Inhibitory effect on production of active oxygen species by rat peritoneal exudate macrophages; type: functional; parameters: concentration or dose not given beside the values
Procedure, shortened: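 Peritoneal exudate macrophages harvested 3 days after ip liquid paraffin (male Wistar rats), >90% viable. Assay: 125 mM sodium phosphate pH 6.5, 0.08 mM EDTA, 1.2 U LDH, 0.32 mM NADH, (2–3) × 10^6 cells, compound in DMF, 1 × 10^-4 M. Started with NADH.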

Rattus norvegicus [30] = assay: Effect (10 mg/kg, iv) on coronary reperfusion-induced arrhythmias was assessed in anesthetized rats.(Intervals of ventricular tachycardia (VT)+ventricular fibrillation (VF) within 600 s; type: functional, Cardiac ventricle

Structure (SMILES)	Arrhythmias times (Rattus norvegicus [2])	Efficacy (Rattus norvegicus [4])	Delta blood pressure (Rattus norvegicus [5])	Inhibition (Cavia porcellus [6])	inhibition in vivo at 10 mg/kg (Rattus norvegicus [9])	Inhibition (Cavia porcellus [11])	inhibition (Rattus norvegicus [12])	Efficacy (Rattus norvegicus [13])	Arrhythmias times (Rattus norvegicus [15])	Inhibition (Cavia porcellus [16])	Inhibition (Cavia porcellus [18])	Inhibition (Cavia porcellus [19])	Inhibition (Rattus norvegicus [29])	other results
COc1ccc(CCN(C)CCCC(C#N)(c2ccc(OC)c(OC)c2)C(C)C)cc1OC (configuration not stated) [VERAPAMIL]	56.7	>0.3 mg/kg	-46.7 mmHg	100%	87%	100%	37%	10 mg/kg						Delta heart rate (Rattus norvegicus [1]): -70 beats min-1; Inhibition (Cavia porcellus [3]): 63%; Inhibition (Cavia porcellus [7]): 37.9%; Inhibition (Cavia porcellus [8]): 77.8%; Inhibition (Cavia porcellus [10]): 49.9%; Arrhythmias times (Rattus norvegicus [14]): 121
CCCCCCCCCCCC1OCC(C2OC(=O)C(O)=C2OCC(C)=O)O1 (configuration not stated)							44%		478					
CCCCCCCCc1ccc(C(=O)COC2=C(O)C(=O)OC2C(O)CO)cc1 (configuration not stated)						-0.4%	88%		461	45%	0.3%	-0.9%		Inhibition (Cavia porcellus [17]): 33.5%; Inhibition (Cavia porcellus [20]): 15.8%
CCCCCCCCCCCCCCCCCCOC1=C(O)[C@@H](C(O)CO)OC1=O (some centres not stated)	413.2	>0.1 mg/kg	-35.3 mmHg	-10.7%	20%	-1.8%	88%	10 mg/kg		-39.9%	-13.6%	-6%	87%	Delta heart rate (Rattus norvegicus [21]): -55 beats min-1; Arrhythmias times (Rattus norvegicus [22]): 238; Delta blood pressure (Rattus norvegicus [23]): -10 mmHg; Arrhythmias times (Rattus norvegicus [24]): 39.4; Inhibition (Cavia porcellus [25]): -16.7%; inhibition in vivo at 100 mg/kg (Rattus norvegicus [26]): 92%; Delta heart rate (Rattus norvegicus [27]): -10 beats min-1; minimal effective dose (Rattus norvegicus [28]): 100 mg/kg
CCCCCCCCCCCCOC1=C(O)C(=O)OC1C(O)CO (configuration not stated)							91%						38.7%	Arrhythmias times (Rattus norvegicus [30]): 49
